Measured values collected from several papers.
Each line is one published result; the experiments were not run side by side.
EGFR L858R/T790M: Epidermal growth factor receptor (EGFR, Homo sapiens, UniProt P00533, L858R/T790M)
EGFR: Epidermal growth factor receptor (EGFR, Homo sapiens, UniProt P00533)
EGFR G719C: Epidermal growth factor receptor (EGFR, Homo sapiens, UniProt P00533, G719C)
EGFR L858R: Epidermal growth factor receptor (EGFR, Homo sapiens, UniProt P00533, L858R)
EGFR del746-750: Epidermal growth factor receptor (EGFR, Homo sapiens, UniProt P00533, del746-750)
EGFR T790M: Epidermal growth factor receptor (EGFR, Homo sapiens, UniProt P00533, T790M)
EGFR A750P/del747-749: Epidermal growth factor receptor (EGFR, Homo sapiens, UniProt P00533, A750P/del747-749)
EGFR del752-759: Epidermal growth factor receptor (EGFR, Homo sapiens, UniProt P00533, del752-759)
EGFR del747-752/P753S: Epidermal growth factor receptor (EGFR, Homo sapiens, UniProt P00533, del747-752/P753S)
EGFR L861Q: Epidermal growth factor receptor (EGFR, Homo sapiens, UniProt P00533, L861Q)

CCN1CCN(Cc2ccc(C(=O)Nc3ccc(C)c(Oc4ccc5c(c4)CC(=O)N5)c3)cc2C(F)(F)F)CC1
remaining binding (EGFR L858R/T790M; binding, competition with immobilised ligand; 1 µM): 90%

Cc1ccc(NC(=O)c2ccc(CN3CCN(C)CC3)cc2)cc1Nc1nccc(-c2cccnc2)n1
remaining binding (EGFR; cell-free assay, competition with immobilised ligand; 0.1 µM): 100%

Cc1nc(N2CC[C@@H](O)C2)ncc1-c1cc(C(F)(F)F)cc2[nH]ncc12
remaining binding (EGFR G719C; cell-free assay, competition with immobilised ligand; 1 µM): 100%

N[C@H]1CCN(c2nccc(-c3cnn4ncccc34)n2)C1
remaining binding (EGFR; binding; 1 µM): 100%

Nc1ncc2c(n1)-c1c([nH]c3ccc(C#CC4CC4)cc13)CCCC2
remaining binding (EGFR L858R/T790M; binding, competition with immobilised ligand; 1 µM): 87%

CC(C)(C)c1ccc(-c2nc(CBr)nn2-c2cccc(O)c2)cc1
remaining binding (EGFR L858R; cell-free assay, competition with immobilised ligand; 10 µM): 78%

Cc1c(-c2ccccc2)oc2c(C(=O)OCCN3CCCCC3)cccc2c1=O
remaining binding (EGFR; cell-free assay, competition with immobilised ligand; 10 µM): 88%

COc1ncc2cc3ccccc3nc2c1C#N
remaining binding (EGFR del746-750; cell-free assay, competition with immobilised ligand; 5 µM): 87%

COc1ccnn2ncc(-c3ccnc(N(C)C)n3)c12
remaining binding (EGFR G719C; binding; 1 µM): 92%

CN1CCN(c2ccc(Nc3nccc(-c4cccc([N+](=O)[O-])c4)n3)cc2C(F)(F)F)CC1
remaining binding (EGFR T790M; binding; 10 µM): 45%

CCOC(=O)c1cc2cc(-c3cc(C(=O)NCc4ccc(C(=O)O)cc4)nn3C)ccc2[nH]1
remaining binding (EGFR T790M; cell-free assay, competition with immobilised ligand; 0.1 µM): 89%

O=C(NCCCN1CCOCC1)c1ccc(Nc2ncc(Cl)c(-c3ccc(Cl)s3)n2)cc1
remaining binding (EGFR A750P/del747-749; binding, competition with immobilised ligand; 1 µM): 72%

CO[C@@H](C)c1c(Nc2ccc([C@H](N(C)C(=O)C3CCS(=O)(=O)CC3)C(F)(F)F)cc2)cnc2cc(Cl)nn12
remaining binding (EGFR A750P/del747-749; cell-free assay, competition with immobilised ligand; 1 µM): 99%

O=C(NCCCN1CCOCC1)c1ccc(Nc2nccc(-c3cc4ccccc4s3)n2)cc1
remaining binding (EGFR L858R; binding, competition with immobilised ligand; 1 µM): 88%

Cc1nccc(COC(=O)N2C[C@@H]3[C@@H](CNC(=O)c4ccc5[nH]nnc5c4)[C@@H]3C2)n1
remaining binding (EGFR A750P/del747-749; cell-free assay, competition with immobilised ligand; 1 µM): 71%

Cc1cnn2ncc(-c3ccnc(N(C)C)n3)c2c1
remaining binding (EGFR L858R; binding; 1 µM): 100%

O=C(NCC1CCOCC1)c1n[nH]cc1NC(=O)c1c(F)cccc1F
remaining binding (EGFR; binding, competition with immobilised ligand; 1 µM): 99%

Cc1noc([C@H]2C[C@@H](c3ccc(C(F)(F)F)cc3)CN(C(=O)N3CCS(=O)(=O)C3)C2)n1
remaining binding (EGFR L858R/T790M; cell-free assay, competition with immobilised ligand; 1 µM): 96%

O=C(c1ccc(Nc2nccc(-c3cc4ccccc4s3)n2)cc1)N1CCC(N2CCCC2)CC1
remaining binding (EGFR G719C; binding, competition with immobilised ligand; 1 µM): 93%

C[C@H](NC(=O)c1cnc2n1[C@](C)(Cc1ccc(C#N)cc1)C(=O)N2c1cc(Cl)c(F)c(Cl)c1)C(=O)NC1(c2ccccn2)CC1
remaining binding (EGFR del752-759; cell-free assay, competition with immobilised ligand; 1 µM): 100%

O=C(c1ccc(Nc2ncc(Cl)c(-c3cc4ccccc4s3)n2)cc1)N1CCC(N2CCCC2)CC1
remaining binding (EGFR del747-752/P753S; binding, competition with immobilised ligand; 1 µM): 79%

c1cncc(-c2cccc(Nc3nccc(NC4CCCCC4)n3)c2)c1
remaining binding (EGFR L861Q; binding, competition with immobilised ligand; 10 µM): 53%

CN1CCN(c2ccc(Nc3nccc(-c4ccccc4)n3)cc2C(F)(F)F)CC1
remaining binding (EGFR L861Q; binding; 10 µM): 94%

CC1CCCN1c1nccc(-c2cnn3ncccc23)n1 (stereo not drawn)
remaining binding (EGFR del746-750; binding; 1 µM): 75%

Cc1cnc(Nc2ccc(C(=O)N3CCC(N4CCCC4)CC3)cc2)nc1-c1cc2ccccc2s1
remaining binding (EGFR G719C; binding, competition with immobilised ligand; 1 µM): 92%

O=C(Nc1c[nH]nc1C(=O)NC1CCNCC1)c1cc(F)cc(F)c1
remaining binding (EGFR L861Q; binding, competition with immobilised ligand; 1 µM): 100%

COc1cnc(Nc2cccc(S(N)(=O)=O)c2)nc1N1CCN(c2ccccc2)CC1
remaining binding (EGFR del752-759; binding, competition with immobilised ligand; 1 µM): 94%

c1ccc(N2CCN(Cc3nc4ccccc4[nH]3)CC2)nc1
remaining binding (EGFR T790M; cell-free assay, competition with immobilised ligand; 1 µM): 99%

C[C@H]1CCN(c2nccc(-c3cnn4ncccc34)n2)C1
remaining binding (EGFR del746-750; binding; 1 µM): 71%

CNC(=O)[C@@H]1CC[C@@H](n2c(-c3ccc4cnccc4c3)nc3ccc(C(=O)NCc4cccc(C(N)=O)c4)cc32)C1
remaining binding (EGFR; binding, competition with immobilised ligand; 1 µM): 100%

O=C(c1ccc(Nc2ncc(Cl)c(-c3ccc(Cl)s3)n2)cc1)N1CCC(N2CCCC2)CC1
remaining binding (Epidermal growth factor receptor (EGFR, Homo sapiens, UniProt P00533, del747-750/T751S); binding, competition with immobilised ligand; 1 µM): 100%

CN(C)c1nccc(-c2cnc3ncccn23)n1
remaining binding (EGFR T790M; binding; 1 µM): 58%

COc1cnc(Nc2cccc(S(N)(=O)=O)c2)nc1N1CCN(c2ccccc2)C(=O)C1
remaining binding (EGFR L858R/T790M; binding, competition with immobilised ligand; 1 µM): 72%

c1cnn2ncc(-c3ccnc(N4CCC45COC5)n3)c2c1
remaining binding (EGFR L861Q; binding; 1 µM): 96%

CNC(=O)Nc1ccc2c(c1)CC[C@@]21OC(=O)N(CC(=O)N(Cc2ccc(F)cc2)[C@@H](C)C(F)(F)F)C1=O
remaining binding (EGFR del747-752/P753S; cell-free assay, competition with immobilised ligand; 1 µM): 64%

O=C(NC1CCC1)c1ccc2nc(-c3cccc(NS(=O)(=O)NCCN4CCCCC4)c3)cn2c1
remaining binding (EGFR del747-752/P753S; cell-free assay, competition with immobilised ligand; 10 µM): 100%
